Reference: ChEMBL document CHEMBL4689842, “EUbOPEN Chemogenomics Library wave 1” (2021)

Experiments:
Format in all cases: toxicity, cell-based
Fibroblast = experiment: Incucyte cell viability with human fibroblast; settings: 10 µM, compound concentration 10 uM; note: filed as whole numbers so only -1 and 0 and 1 occur
HEK-293T = experiment: Incucyte cell viability with HEK293T; settings: human, 10 µM, compound concentration 10 uM; note: filed as whole numbers so only -1 and 0 and 1 occur
U2OS [1] = experiment: Multiplex assay against U2OS; settings: human
Outline: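 Hoechst33342, BioTracker Green Microtubule Cytoskeleton Dye, MitoTracker Red and Annexin V Alexa Fluor 680 were added to live cells at seeding, and imaging on a CQ1 microscope at 37°C and 5% CO2 followed compound addition. Gating by CellPathfinder machine learning separated cells into Hoechst high-intensity objects or normal cells, then normal cells into healthy, pyknosed or fragmented nuclei, then pyknosed cells into mitotic or apoptotic. Per cents of healthy-nucleus cells are reported for the tubulin, mitochondrial-mass and membrane-permeability phenotypes.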

U2OS [2] = experiment: Incucyte cell viability with U2OS; settings: human, 10 µM, compound concentration 10 uM; note: filed as whole numbers so only -1 and 0 and 1 occur
[3] = 6 h, replicate number 1, timepoint 6 hours
[4] = 12 h, replicate number 1, timepoint 12 hours
[5] = 18 h, replicate number 1, timepoint 18 hours
[6] = 24 h, replicate number 1, timepoint 24 hours
[7] = 12 h, 1 µM, compound concentration 1 uM, replicate 1
[8] = 12 h, 1 µM, compound concentration 1 uM, replicate 2
[9] = 12 h, 10 µM, compound concentration 10 uM, replicate 1
[10] = 12 h, 10 µM, compound concentration 10 uM, replicate 2
[11] = 24 h, 1 µM, compound concentration 1 uM, replicate 1
[12] = 24 h, 1 µM, compound concentration 1 uM, replicate 2
[13] = 24 h, 10 µM, compound concentration 10 uM, replicate 1
[14] = 24 h, 10 µM, compound concentration 10 uM, replicate 2

Compound: CC[C@H](Nc1ncnc2[nH]cnc12)c1nc2cccc(F)c2c(=O)n1-c1ccccc1 [IDELALISIB]
- Growth Rate (Fibroblast; [3]): 0
- Growth Rate (Fibroblast; [4]): 0
- Growth Rate (Fibroblast; [5]): 0
- Growth Rate (Fibroblast; 18 h, replicate number 2, timepoint 18 hours): 1
- Growth Rate (Fibroblast; [6]): 1
- Growth Rate (HEK-293T; [3]): 0
- Growth Rate (HEK-293T; [4]): 0
- Growth Rate (HEK-293T; [5]): 0
- Growth Rate (HEK-293T; [6]): 0
- Population Apoptotic (%) (U2OS [1]; [7]): 46%
- Population Fragmented Nuclei (%) (U2OS [1]; [7]): 1%
- Population Healthy Nuclei (%) (U2OS [1]; [7]): 88%
- Population Hoechst High Intensity Objects (%) (U2OS [1]; [7]): 3%
- Population Membrane Permeable-Phenotype (%) (U2OS [1]; [7]): 47%
- Population Mitochondria Different-Phenotype (%) (U2OS [1]; [7]): 10%
- Population Mitotic Cells (%) (U2OS [1]; [7]): 53%
- Population Normal (%) (U2OS [1]; [7]): 96%
- Population Pyknosed Nuclei (%) (U2OS [1]; [7]): 9%
- Population Tubulin-Different-Phenotype (%) (U2OS [1]; [7]): 34%
- Total Cell Count (U2OS [1]; [7]): 162
- Population Apoptotic (%) (U2OS [1]; [8]): 14%
- Population Fragmented Nuclei (%) (U2OS [1]; [8]): 10%
- Population Healthy Nuclei (%) (U2OS [1]; [8]): 84%
- Population Hoechst High Intensity Objects (%) (U2OS [1]; [8]): 9%
- Population Membrane Permeable-Phenotype (%) (U2OS [1]; [8]): 45%
- Population Mitochondria Different-Phenotype (%) (U2OS [1]; [8]): 8%
- Population Mitotic Cells (%) (U2OS [1]; [8]): 85%
- Population Normal (%) (U2OS [1]; [8]): 90%
- Population Pyknosed Nuclei (%) (U2OS [1]; [8]): 5%
- Population Tubulin-Different-Phenotype (%) (U2OS [1]; [8]): 27%
- Total Cell Count (U2OS [1]; [8]): 132
- Population Apoptotic (%) (U2OS [1]; [9]): 0%
- Population Fragmented Nuclei (%) (U2OS [1]; [9]): 5%
- Population Healthy Nuclei (%) (U2OS [1]; [9]): 86%
- Population Hoechst High Intensity Objects (%) (U2OS [1]; [9]): 11%
- Population Membrane Permeable-Phenotype (%) (U2OS [1]; [9]): 4%
- Population Mitochondria Different-Phenotype (%) (U2OS [1]; [9]): 18%
- Population Mitotic Cells (%) (U2OS [1]; [9]): 100%
- Population Normal (%) (U2OS [1]; [9]): 88%
- Population Pyknosed Nuclei (%) (U2OS [1]; [9]): 7%
- Population Tubulin-Different-Phenotype (%) (U2OS [1]; [9]): 90%
- Total Cell Count (U2OS [1]; [9]): 180
- Population Fragmented Nuclei (%) (U2OS [1]; [10]): 8%
- Population Healthy Nuclei (%) (U2OS [1]; [10]): 88%
- Population Hoechst High Intensity Objects (%) (U2OS [1]; [10]): 16%
- Population Mitochondria Different-Phenotype (%) (U2OS [1]; [10]): 28%
- Population Normal (%) (U2OS [1]; [10]): 83%
- Population Pyknosed Nuclei (%) (U2OS [1]; [10]): 2%
- Population Tubulin-Different-Phenotype (%) (U2OS [1]; [10]): 15%
- Total Cell Count (U2OS [1]; [10]): 130
- Population Apoptotic (%) (U2OS [1]; [11]): 45%
- Population Fragmented Nuclei (%) (U2OS [1]; [11]): 3%
- Population Healthy Nuclei (%) (U2OS [1]; [11]): 85%
- Population Hoechst High Intensity Objects (%) (U2OS [1]; [11]): 3%
- Population Membrane Permeable-Phenotype (%) (U2OS [1]; [11]): 28%
- Population Mitochondria Different-Phenotype (%) (U2OS [1]; [11]): 9%
- Population Mitotic Cells (%) (U2OS [1]; [11]): 54%
- Population Normal (%) (U2OS [1]; [11]): 96%
- Population Pyknosed Nuclei (%) (U2OS [1]; [11]): 10%
- Population Tubulin-Different-Phenotype (%) (U2OS [1]; [11]): 17%
- Total Cell Count (U2OS [1]; [11]): 210
- Population Apoptotic (%) (U2OS [1]; [12]): 42%
- Population Fragmented Nuclei (%) (U2OS [1]; [12]): 9%
- Population Healthy Nuclei (%) (U2OS [1]; [12]): 77%
- Population Hoechst High Intensity Objects (%) (U2OS [1]; [12]): 5%
- Population Membrane Permeable-Phenotype (%) (U2OS [1]; [12]): 32%
- Population Mitochondria Different-Phenotype (%) (U2OS [1]; [12]): 15%
- Population Mitotic Cells (%) (U2OS [1]; [12]): 57%
- Population Normal (%) (U2OS [1]; [12]): 94%
- Population Pyknosed Nuclei (%) (U2OS [1]; [12]): 13%
- Population Tubulin-Different-Phenotype (%) (U2OS [1]; [12]): 15%
- Total Cell Count (U2OS [1]; [12]): 148
- Population Apoptotic (%) (U2OS [1]; [13]): 33%
- Population Fragmented Nuclei (%) (U2OS [1]; [13]): 3%
- Population Healthy Nuclei (%) (U2OS [1]; [13]): 93%
- Population Hoechst High Intensity Objects (%) (U2OS [1]; [13]): 11%
- Population Membrane Permeable-Phenotype (%) (U2OS [1]; [13]): 2%
- Population Mitochondria Different-Phenotype (%) (U2OS [1]; [13]): 19%
- Population Mitotic Cells (%) (U2OS [1]; [13]): 66%
- Population Normal (%) (U2OS [1]; [13]): 88%
- Population Pyknosed Nuclei (%) (U2OS [1]; [13]): 2%
- Population Tubulin-Different-Phenotype (%) (U2OS [1]; [13]): 94%
- Total Cell Count (U2OS [1]; [13]): 244
- Population Apoptotic (%) (U2OS [1]; [14]): 40%
- Population Fragmented Nuclei (%) (U2OS [1]; [14]): 9%
- Population Healthy Nuclei (%) (U2OS [1]; [14]): 82%
- Population Hoechst High Intensity Objects (%) (U2OS [1]; [14]): 8%
- Population Membrane Permeable-Phenotype (%) (U2OS [1]; [14]): 8%
- Population Mitochondria Different-Phenotype (%) (U2OS [1]; [14]): 30%
- Population Mitotic Cells (%) (U2OS [1]; [14]): 60%
- Population Normal (%) (U2OS [1]; [14]): 91%
- Population Pyknosed Nuclei (%) (U2OS [1]; [14]): 7%
- Population Tubulin-Different-Phenotype (%) (U2OS [1]; [14]): 21%
- Total Cell Count (U2OS [1]; [14]): 146
- Growth Rate (U2OS [2]; 0 h, replicate number 1, timepoint 0 hours): 0
- Growth Rate (U2OS [2]; [3]): 0
- Growth Rate (U2OS [2]; [4]): 1
- Growth Rate (U2OS [2]; 12 h, replicate number 2, timepoint 12 hours): 0
- Growth Rate (U2OS [2]; [5]): 0
- Growth Rate (U2OS [2]; [6]): 0
